According to publication PMC2661818 (Psychopharmacology, 2008):
Structures can show the parent of a compound that is named as a salt. Where two headings read alike, the source gives them in different places.

Legend:
[1] = tested on: rats trained to discriminate 10 mg/kg cocaine, IP from saline; format: in vivo, Sprague—Dawley rats; settings: for Maximal cocaine responding: SEM in parentheses; for Maximal levels of cocaine responding: in each/all rearing groups (BMS, AFR, LMS)
Summary of the method: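 Adult Sprague–Dawley rats (6 per rearing condition per sex) from BMS, LMS or AFR rearing, trained at 10 mg/kg IP (15-min pretreatment) vs saline. Tests: 10 consecutive responses on either manipulandum gave a pellet. Novel training-drug doses (0.56–18 mg/kg) in random order; pretreatment 1–120 min. Group mean % drug responding: ≥80% full, ≤20% saline-like. Rates as % of vehicle.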

[2] = tested on: rats discriminating cocaine injections; settings: cited from earlier work; for Cocaine-like responding (partial): ref Witkin et al. 1991; for Substitution for the cocaine cue: reduced training dose (3.0 mg/kg cocaine), ref Terry et al. 1994
[3] = tested on: rats; settings: ref Moffett et al. (2006a), cited from earlier work
[4] = tested on: c-Fos; test: Cocaine-induced c-Fos expression; format: in vivo, Sprague—Dawley rats; settings: 10 mg/kg IP, 14 days
[5] = rat, IP injection, cited from earlier work
[6] = Plasma cocaine assessment by LC/MS/MS; format: in vivo, Sprague—Dawley rats; settings: males, 10 mg/kg IP
[7] = females, all rearing conditions

With `Fc1ccc(C(OCCN2CCN(CCCc3ccccc3)CC2)c2ccc(F)cc2)cc1` [GBR12909, GBR12909 bismesylate hydrate] the “Doses producing more cocaine-like responding” value ([1]; females, AFR) was 5.6 to 18 mg/kg, the Maximal cocaine responding ([1]; females, AFR) was 80.28% and the Maximal cocaine responding ([1]; females, BMS) was 99.64%. For the same compound, the “Doses producing more partial responding” value ([1]; females, LMS) was 3.2 to 10 mg/kg, the Maximal cocaine responding ([1]; females, LMS) was 83.39% and the “Effect on rate of responding” value [1, 7] was “dose dependently decreased”. For the same compound, the Generalization profile ([1]; males, AFR, two lowest doses (1.0–3.2 mg/kg)) was “partial cocaine responding”, the Generalization profile ([1]; males, BMS and LMS, two lowest doses (1.0–3.2 mg/kg)) was “saline responding” and the “Effect on rate of responding” value ([1]; males, all rearing conditions) was “dose dependently decreased rate of responding”.
For `Oc1cc2c(cc1O)C(c1ccccc1)CNCC2` (stereo not shown) [SKF38393, SKF38393 hydrobromide], the “Cocaine-like responding (partial)” value ([2]; 10 mg/kg cocaine training dose) is given as 20–80%, the “Substitution for the cocaine cue” value [2] is given as “substitute fully” and the “Effect on rate of responding” value [1, 7] is given as “dose dependently decreased”. The “Maximal levels of cocaine responding” value ([1]; females) was “approximately 50%”, the Generalization profile ([1]; males, AFR and LMS, 18 mg/kg) was “partial generalization” and the Maximal cocaine responding ([1]; males, AFR) was 81.41%. For the same compound, the “Rates of responding (disrupted)” value ([1]; males, BMS and AFR groups, 32 mg/kg) was under 0.20 mean responses per second, the Maximal cocaine responding ([1]; males, BMS) was 95.68% and the Maximal cocaine responding ([1]; males, LMS) was 83.52%. The “Effect on rate of responding” value ([1]; males, all rearing conditions) was “dose-dependent decreases in rates” and the Generalization profile ([1]; males, all rearing conditions, 10 mg/kg) was “partial generalization”.
In the case of `COC(=O)[C@H]1[C@@H](OC(=O)c2ccccc2)C[C@@H]2CC[C@H]1N2C` [cocaine, Cocaine hydrochloride], the Self-administration ([3]; BMS rats) is listed as “did not self administer cocaine above saline levels at any dose tested”, the “Dose at which self-administration was acquired” value ([3]; LMS rats) is listed as 0.0625 mg/kg/infusion and the “Fos-IR, cocaine- vs saline-treated” value ([4]; AFR females, NAcc Core and central CPu) is listed as “significantly greater Fos-IR”. For the same compound, the “c-Fos expression, cocaine- vs saline-treated” value ([4]; AFR males, central and dorsomedial CPu) was “trend for significantly greater c-Fos expression”, the “c-Fos expression, cocaine- vs saline-treated” value ([4]; BMS males and females, any brain region examined) was “never statistically significant differences” and the “c-Fos, cocaine- vs saline-treated” value ([4]; LMS males, ICjM) was “showed significance”. The “Effect on rate of responding” value [1, 7] was “dose dependently decreased rate of responding”, the “Effect on rate of responding” value ([1]; males, all rearing conditions) was “did not have an effect on rate of responding” and the “Cocaine-appropriate responding as a function of dose” value ([1]; novel doses 0.56–18 mg/kg, all groups) was “dose-dependent increases in cocaine-appropriate responding”. For the same compound, the “Time to peak plasma” value ([5]; ref Misra et al. 1974) was 4 h, the “Elimination half-life (t1/2)” value ([5]; ref Nayak et al. 1976) was 48 to 60 min and the “Plasma cocaine levels, effect of time” value [6] was “decreasing from 15 to 60 min”.
In the case of `CCCN1CCC[C@@H]2Cc3n[nH]cc3C[C@H]21` [quinpirole, quinpirole hydrochloride], the “Generalization to the cocaine cue” value ([2]; 10 mg/kg cocaine training dose, ref Barrett and Appel 1989, Callahan et al. 1991, Callahan and Cunningham 1993) is listed as “full generalization”, the “Cocaine-like responding (partial)” value ([2]; 10 mg/kg cocaine training dose) is listed as 20–80% and the “Substitution for the cocaine cue” value [2] is listed as “substitute fully”. For the same compound, the Generalization profile ([1]; females, all groups, doses of 0.061–0.18 mg/kg) was “intermediate levels of responding”, the “Effect on rate of responding” value [1, 7] was “dose dependently decreased” and the “Maximal levels of cocaine responding” value ([1]; females) was about 80%. For the same compound, the Generalization profile ([1]; males, LMS, all doses except 0.125 mg/kg) was “only partial generalization” and the “Effect on rate of responding” value ([1]; males, all rearing conditions) was “dose dependently decreased the number of responses”.
